The list is not random: actives were taken first. Their share in the collection is about 4.8%.
Mdm2 MdmX PPI – human Mdm2/MdmX binding inhibition | 330,000 tested, 3% active | AID 485346 | inhibition, % at 8 µM | SaOS-2 split-luciferase Mdm2/MdmX complementation, luminescence | O15151+Q00987;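 active means inhibition of at least 50% at 8 µM in the primary screen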
SKKanGAS inh – SKKanGAS growth inhibition; inhibition, % at 7.5 µM; AID 1662; S. pyogenes SKKanGAS, kanamycin growth, BacTiter-Glo, 6 h; 300,000 tested, 1.3% active;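 active means mean replicate score, as percent of positive control median, at least 50; inconclusive means mean below 50 but one replicate at or above 50; inactive means mean and every replicate below 50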;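 further: strain carries kanamycin resistance gene driven by streptokinase promoter and grows in 40 µg/ml kanamycin; loss of luminescence reflects streptokinase promoter inhibition or plain growth inhibition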
Beta cell apopt – beta cell apoptosis inhibition | 300,000 tested, 0.8% active | protection from apoptosis, % (no concentration beside the values) | INS-1E cytokine-induced death, ATP luminescence, 48 h; percent of positive-control rescue, neutral wells zero;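 active means Every replicate reaches about 75%, or at least half do and their mean reaches it too, limit read from the data; inconclusive means At least half of replicates reach the limit but their mean does not; inactive means Under half of replicates reach the limit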;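 further: higher means more ATP so stronger rescue from cytokine killing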
XBP1 UPR activ – activators of adaptive arm of unfolded protein response (XBP1). CHO-XBP1 luciferase reporter, IRE1-XBP1 UPR activation, luminescence; percent of tunicamycin response, DMSO as zero. activation, % at 20 µM. 330,000 tested, 0.33% active. AID 463104;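 active means versus positive control, 20 µM dose yields 30% or more activation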
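Assay system: IRE1-XBP1 luciferase reporter CHO line. Input: 1000 cells/well. Buffer or medium: F12 with 10% serum. Doses: 20 µM, 1% DMSO. Times: overnight seeding at 37 °C, 6 h compound treatment at 37 °C. Technique: Steady-Glo luciferase glow luminescence, 10 min after reagent addition.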
CSC inhib – cancer stem cell inhibition | cancer stem cell-like cells viability, luminescence | AID 2717 | 300,000 tested, 1.1% active | inhibition, % at 7.5 µM; in the data active means inhibition above about 75%; inconclusive means no clear call, values can overlap the other calls; tested in HMLE shEcad cells
CHOP UPR activ – activators of apoptotic arm of unfolded protein response (CHOP). CHO-CHOP luciferase reporter, UPR activation, luminescence; percent of tunicamycin response over DMSO baseline. activation, % at 10 µM. 330,000 tested, 0.34% active;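 active means at 10 µM dose, activation of 40% or more, normalized to positive control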
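Dosing – one dose, 10 µM in 0.5% DMSO · System – CHO-CHOP cells, stable luciferase reporter of PERK-eIF2a-CHOP signalling · Input – 500 cells/well · Control set – tunicamycin 10 µg/mL final as positive, DMSO-only wells as negative · Timing – 6 h compound treatment, 37 °C · Measure – % activation vs tunicamycin · Technique – luminescence read with Steady-Glo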
Each line names hits and unclear results; the compound was inactive in the other large screens.

CCCN(CCC)S(=O)(=O)c1ccc(C(=O)Nc2nnc(CSC)o2)cc1	none
COc1cc([N+](=O)[O-])cc(/C=N\NC(=O)C2COc3ccccc3O2)c1O (stereo not given)	SKKanGAS inh 104.0
O=C1CCCc2[nH]c3cccc(/C(=C/c4ccccc4)c4ccccc4)c3c21	none
N#CC(C#N)=C1C=CC=CN1/C(=C\c1ccco1)C(=O)c1ccc(-c2ccccc2)cc1	CSC inhib 75 (no result: Mdm2 MdmX PPI, SKKanGAS inh, XBP1 UPR activ, CHOP UPR activ)
O=C(NCC1CCCN1S(=O)(=O)c1cccs1)c1cccc(F)c1 (stereo not given)	none (no result: CSC inhib)
Oc1ccc(Cl)cc1C1=NNC(c2ccc(Cl)cc2)C1 (stereo not given)	SKKanGAS inh 96.2
NC(=O)C1CCN(CCS(=O)(=O)c2ccc(Cl)cc2)CC1	none
COc1ccc2cc(/C=N/NC(=O)c3ccc(CN(c4cccc(Cl)c4Cl)S(C)(=O)=O)cc3)c(Cl)nc2c1	CSC inhib 85
COc1ccc(N2C(N)=NC(N)=NC2(C)C)cc1	SKKanGAS inh 73.3 (no result: Mdm2 MdmX PPI, XBP1 UPR activ, CHOP UPR activ)
Cc1ccc(C)c(N2CCN(C(=O)CCCOc3cc(=O)n(C)c4ccccc34)CC2)c1	Beta cell apopt 94
O=C(COc1ccc2ccccc2c1)N[C@@H](C(=O)O)c1ccc(O)cc1	none
Cc1cccc(C(=O)NNC(=S)NC(=O)c2cccs2)c1	SKKanGAS inh 76 (no result: Beta cell apopt)
CC(=O)c1cccc(NS(=O)(=O)c2ccc(N/C=C/C(=O)c3ccc(F)cc3)cc2)c1	Beta cell apopt 112
N#C/C(C(=O)Nc1ccc(Cl)cc1)=C(/S)Nc1ccccc1	none (no result: Beta cell apopt)
CCn1c(-c2ccccc2)c[nH]c1=S	SKKanGAS inh 72.5 (no result: CSC inhib)
O=C(NNC(=S)NC(=O)c1ccccc1[N+](=O)[O-])c1ccccc1[N+](=O)[O-]	none (no result: Beta cell apopt, CSC inhib)
C#CCN(C(=O)c1cc(COc2cccc(C(F)(F)F)c2)on1)C1CCCCC1	Beta cell apopt 104
NC(=O)c1cc(S(=O)(=O)N2CCCC2)ccc1OCCOc1ccccc1	none (no result: SKKanGAS inh)
COc1ccc(Cl)cc1C(=O)NNC(=S)NC(=O)c1cc(-c2ccc(Cl)cc2)nc2ccccc12	SKKanGAS inh 70.8
COc1ccc(OC)c(CN2CCN(C(=O)CCC(=O)c3cccs3)CC2)c1	none
C[C@]12CC[C@@H]3c4ccc(OC(=O)c5ccccc5)cc4CC[C@H]3[C@@H]1CC[C@@H]2O	SKKanGAS inh 84
CC(=O)c1cccc(NS(=O)(=O)c2ccc(N/C=C\C(=O)c3ccc(F)cc3)cc2)c1	Beta cell apopt 98
COc1ccc(C(C)(C)C)cc1NC(=O)COC(=O)CN1C(=O)NC2(CCCCC2C)C1=O (stereo not given)	none (no result: SKKanGAS inh)
c1ccc(Nc2nc(-c3ccccn3)cs2)cc1	SKKanGAS inh 100
C=CC[C@@H](CC(=O)N[C@@H](CO)Cc1ccccc1)C(=O)NC[C@H](OC(=O)[C@@H](CC=C)Cc1ccc(F)cc1)c1ccccc1	none (no result: SKKanGAS inh, CSC inhib)
C=CCN=c1scc(-c2ccc(F)cc2)n1/N=C/c1ccccn1	none
COc1ccc(S(=O)(=O)NCC(c2ccc(F)cc2)N2CCN(C)CC2)cc1 (stereo not given)	SKKanGAS inh 50 (no result: CSC inhib)
O=C(Nc1ccccc1)Nc1ccc2c(c1)CCC2	none
Cc1[nH]c2ccccc2c1C(=O)CN1CCN(c2ccc(Cl)cc2)CC1	none
CC(C)Cc1csc(NC(=O)c2ccc(Cl)cc2)c1C(=O)O	SKKanGAS inh 74
CCCCc1ccc(N=N/C(C(=O)Nc2ccc(NC(C)=O)cc2OC)=C(/C)O)cc1	CSC inhib 80
COc1ccc(/C=C2\Sc3ccc(C(=O)NCc4cccnc4)cc3N(C)C2=O)cc1OC	SKKanGAS inh 66
CC(C)Oc1ccc(C(=O)NCC(=O)N2CCN(S(=O)(=O)/C=C/c3ccccc3)CC2)cc1	none (no result: SKKanGAS inh, Beta cell apopt, CSC inhib)
Cc1ccc2cc(C3C(C#N)=C(N)Oc4c3ccc3cccnc43)c(=O)[nH]c2c1 (stereo not given)	Beta cell apopt 88
O=[N+]([O-])c1ccc(N=Nc2c(Cl)cc(O)cc2Cl)cc1	SKKanGAS inh 50, Beta cell apopt 122, CSC inhib 110 (no result: Mdm2 MdmX PPI, XBP1 UPR activ, CHOP UPR activ)
C=C1CCC2C(C)(C)[C@@H](O)CC[C@@]2(C)[C@@H]1COc1ccc2ccc(=O)oc2c1 (stereo not given in full)	SKKanGAS inh 52.2
O=C(N/N=C/c1cc(Br)c(O)c(Br)c1O)c1ccc2c(c1)OCCO2	Beta cell apopt 91
C=CCNC(=S)NNc1nc2c(c(=O)[nH]1)C1(CCCC1)Cc1ccccc1-2	none
Cn1c(SCc2cccc(C#N)c2)nc2ccccc2c1=O	none
O=C(CNC(=O)c1ccccc1Br)N/N=C/c1cc(Br)ccc1O	SKKanGAS inh 72.8
O=C(NNC1=C(C(=O)C(F)(F)F)CCC1)c1ccc(Br)cc1	SKKanGAS inh 106.4, CSC inhib 106.7
COc1ccc(CC(=O)Nc2cccc(-c3nnc(-c4ccccc4)o3)c2)cc1OC	none (no result: Mdm2 MdmX PPI, Beta cell apopt, XBP1 UPR activ, CSC inhib, CHOP UPR activ)
CC(C)c1ccc(S(=O)(=O)N2CCN(C(=O)CN3C(=O)c4ccccc4C3=O)CC2)cc1	none (no result: SKKanGAS inh)
CCN(CC)c1ccc(C(=O)N/N=C/c2ccccc2OC(F)F)cc1	Beta cell apopt 80
CN(C)c1nc(N/N=C/c2ccccc2O)nc(Nc2ccc(F)cc2)n1	SKKanGAS inh 93.1, Beta cell apopt 106.1
NNC(=O)c1ccc(OCC2CC(c3ccc(Cl)cc3)=NO2)cc1 (stereo not given)	SKKanGAS inh 50.6
COc1ccc(CCNc2ncnc3c2oc2ccccc23)cc1OC	Beta cell apopt 107
CCCCN1Cc2cc(C(=O)c3cc(OC)ccc3O)cnc2NC1=O	none
COc1ccccc1Cn1nnc2c(=O)[nH]c(C3CCN(C(=O)c4ccc(F)cc4)CC3)nc21	none
COC(=O)C(Cc1ccccc1)NC(=O)CNC(=O)c1ccccc1OC (stereo not given)	none
C=CCn1c(O)c(N=NC(=S)Nc2ccc(OC)cc2)c2ccccc21	SKKanGAS inh 56 (no result: Mdm2 MdmX PPI, XBP1 UPR activ, CHOP UPR activ)
Cc1ccc(C(=O)NNC(=O)c2cccc(C)c2)cc1	none
Cc1[nH]c2ccccc2c1C(=O)C(=O)N1CCN(c2ccccc2Cl)CC1	none
C/C(CC(=O)Nc1ccc2c(c1)OCCO2)=N\NC(=O)COc1ccc(C)cc1Br	none (no result: Beta cell apopt)
Cc1cccn2cc(CCNC(=O)c3cccs3)nc12	none (no result: CSC inhib)
Cc1cccc(C(=O)NC(=S)NNC(=O)COc2ccc(Cl)cc2)c1	SKKanGAS inh 62 (no result: Beta cell apopt, CSC inhib)
Cc1cc(C)cc(NS(=O)(=O)c2ccc(NC(=S)NC(=O)c3cccs3)cc2)c1	SKKanGAS inh 77
CCOc1cc(/C=N/Nc2ccc(C(=O)O)cc2)ccc1OC(=O)c1ccccc1C	SKKanGAS inh 75
COc1cc(C(=O)OCC(=O)Nc2nnc(-c3ccccc3)o2)cc(OC)c1OC	none
CCOC(=O)c1ccc(NC(=O)c2nc[nH]c2C(=O)N[C@@H](CC(C)C)C(=O)OCc2ccccc2)cc1	SKKanGAS inh 62.6
Cc1csc2c(N3CCN(C(=S)Nc4ccc(C(F)(F)F)cc4)CC3)ncnc12	none
Cc1cc(C)nc(NC(=S)Nc2cccc(Cl)c2Cl)c1	none
Nc1nnnn1/N=C/c1cc(Br)ccc1O	none

From PubChem
